Sequences and labels used below:
B1: tRNA (parent)
chain: GUUCCGUUGGCGUAAUGGUAACGCGUCUCCCUCCUAAGGAGAAGACUGCGGGUUCGAGUCCCGUACGGAACG

Fewer inactive variants are shown than the library holds.

Variants of B1 are the subject of this series. As to the kind of experiment: yeast fitness relative to wild type (ratio to wild type); higher = fitter; tRNA-Arg(CCU), competitive growth, 37 C, YPD. A digest of the protocol:
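Genotype frequency changes were the basis for Darwinian fitness relative to wild type. The frequencies came from 100-nucleotide paired-end sequencing of gene amplicons from the start population and each end population of pooled yeast strains with tRNA-Arg(CCU) gene variants at the native locus. Competition ran in YPD at 37°C for 24 hours in six replicates, genotypes needed ≥ 100 starting reads, and estimates < 0.5 were set to 0.5.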
With GUUCCGUUGGCGUGAUGGGAACGCGUCUCCCUCCUAAGGAGAAGACUCCGGGUGCGAGUCCCGUCCGGAACG, the yeast fitness was at most 0.5.

For the variant GUUCCGUUGGCGUGAUGGUAACGCGUCUCCCUCCUAAGGAGAAGACUGCGGGUUCGAGUCCCGUACGUAUCG, the yeast fitness is at most 0.5. Next, GUUCCGUUGGCGUGAUGGCAACGCGUCUCCGUCCUAUGGAGAAGACUGCGGGUUCGAGUCCCGUUCGGAACG: at most 0.5. For the variant GUUCCGUUGGCGUGAUGGUAACGCGUCUCCCCCCUAAGGAGAAGACUGCGGGUUCGAGUCCCGUACGGAACG, the yeast fitness was 0.931.

As for GUUCCGUUGGCGUGAUGGUAACGCGUCCCCCUCCUAAGGAGAAGACUGCGGGUUCGAGUCCCGUACGAAACG, the yeast fitness is at most 0.5. In the case of GUUCCGUUGGCGUGAUGGUAACGCGGCUCCCUCCUAAGGAGACGAAUGCGGGUUCGAGUCCCGUACGGAACG it was at most 0.5; in that of GUUCCGUUGGCGUGAUGGUAACGCGUCGUCCUCCUAAGGAGAAGACUGUGGGUAUGAGUCCCGUACGGACCG, 0.603. Next, GUUCCGUUGGCGUGAUGGUAACGCGUCUCCCUCCAAAGGAGUAGAGUGCGGGUUCAAGUCCCGUACGGAACG: 0.524; GUUCCGUUGGCGUGAUGGUAACGCGUCUCCCUCCUAAGGAGAAGACUGCGGGUGCGAGUCCCGUACGGACCG: at most 0.5; GUUCCGUUGGCGUGAUGGUAACGCGUCUCCCUCCUAAGGAGAAGACUGCGGGUUCGACUCCCGUACGGAACG: 0.989.

GUUCCGUUGGCGUGAUGGUAACGCGGCUCCCUCCUAAGGAGAAGACUGCGGGUGCGAGUCCCGUACGGUACG: the yeast fitness is at most 0.5.

Regarding GUUCCGUUGGCGUGAUGGCAACGCGUCUCCCUCCCAAGGGGAAGACUGCGGGUUCGAGUCCCGUACGGAACG, the yeast fitness is at most 0.5. GUUCCGUUGGCGUGAUGGUAACGCGUCUCCCUCCUAAGGAGAAGACUGCGGGUUCAAGUCCCGUACCGAACG: the yeast fitness was at most 0.5. In the case of GUUCCGUUGGCGUUCUGGUAACGAGACUCCCUCCUAAGGAGAAGACUGCCGGUUCGAGUCCCGUACGGAACG it was 0.544; in that of GUUCCGUUGGCGUGAUGGUAACGCGUCUCCCUCCUAAGGAGAAGACUGCGGCUUCGAGUCCCGUACGGAUCG, at most 0.5; in that of GUUCCGUUGGCGUGAUGGUAACGCGUCUCCCUCCUAAGGAGAAGACCGCGGGUUCGAGUCCCGUACGAAACG, at most 0.5.

In the case of GUUCCGUUGGCGUGAUGGUAACGCGUCUCCCUCCUAAGGAGAAGACGGCGGGUUCGAGUCCUGUACGGAACG, the yeast fitness is at most 0.5.

Regarding GUUCCGUUGGCGUGAUGGUAACGCGUCUCCCUCCUAAGGAGAAGACUGCGGGAUCGAGUCCCGUACGGAACG, the yeast fitness was 0.63. Regarding GUUCCGUUGGCGUGAUGGUAACGCGUCUCCCUCCUAAGGAGAAGACUGCGGGCUCGAGUCCCGUACGGAACG, the yeast fitness was determined as 0.775. For the variant GUUCCGUUGGCGUGAUGGUAACGCGCCUCUCUCCUAAGGAGAAGACUGCGGGUUCGAGUCCCGUACGGAACG, the yeast fitness stood at 0.567. Next, GUUCCGUUGGCGUGAUGGUAACGCGUCUCCCUCCUAAGGAGAAGACUGCGGGUUCGAAUCCCGUUCGGAACG: 0.782; GUUCCGUUGGCGUGAUGGUAACGCGGCUCCCUCCUAAGGAGAAGACUGCGGCUUCGAGUACCGUACGGAACG: 0.616; GUUCCGUUGGCGUGAUGGUAACGCGCCUCCCUCCUAAGGAGAAGACUGCGGGUUCGAGUCCCGUACGGAACG: 0.879. In the case of GUUCCGUUGGCGUGAUGGUAACGCGUCUCCCUCCUAAGGAGAAGACUGCGGAUUCCAGUCCCGUGCGGAACG it was at most 0.5. Next, GUUCCGUUGGCGUGAUGGUAACGCGUCUCCCUCCUAAGGAGAAGACUGCGGGUUCGAGUCCCGUACGCAACG: 0.78.

GUUCCGUUGGCGUGAUGGUAACGCGUCUCCCUCCUAAGGAGAAGACUGCGGGUUCGAGUCCCGUACGUAACG: the yeast fitness is 0.826. Turning to GUUCCGUUGGCGUGAUGGAAACGCGUCUCCCUCUUAAGGAGAAGACUGCGGGUUCGAGUCCCGUACGGAACG, the yeast fitness was at most 0.5.

GUUCCGUUGGCGUUCUGGUAACGCGUCUCCGUCCUAAGGAGAUGACUGCGGGUUCGAGUCCCGUACGGAGCG: the yeast fitness was determined as 0.556. In the case of GUUCCGUUGGCGUGAUGGUAACGCGUCUCCCUCCGAAGGGGAAGACUGCGGGUUCGGGUCCCGUACGGAACG it was at most 0.5. In the case of GUUCCGUUGGCGUGAUGGUAACGCGUCUCCCCCCUAAGGAGCAGACUGCGGGUUCGUGUCGCGUACGGAACG it was at most 0.5; in that of GUUCCGUUGGCGUGAUGGCAACGCGUCUCCCUCCUAAGGAGAAGACUGCGGGUUCGAGACCCGUACGGAACG, at most 0.5.

In the case of GUUCCGUUGGCGUGAUGGUAACGCGUCUCCCUCCCAAGGAGAAGACUGCGGGUUCGAGUCCGGUGCGGAACG, the yeast fitness is 0.635. In the case of GUUCCGUUGGCGUGAUGGUAACGCGUCUCCCACCUAAGGAGAAGACUGCGGGUUCGAGUCCUGUACGGAACG it was at most 0.5.

Take GUUCCGUUGGCGUGAUGGUAACGCGUCUCCCUCCUAAGGAGAAGACAGCGGGUUCGAGUCCCGUACGGCACG: the yeast fitness was at most 0.5. With GUUCCGUUGGCGUGAUGGUAACGCGUCUCCCUCCUAAGGAGAAGACUCCAGGUUCGAGUCCCGUACGGAACG, the yeast fitness was determined as 0.546.

Regarding GUUCCGUUGGCGUGAUGGAAACGCGUCUCCCUCCUAAGGAGAAGACUGCGGGUUCGAGUCCCGUACGGAACG, the yeast fitness stood at 0.809. As for GUUCCGUUGGCGUGAUGGGAACGCGUCUCCCUCCUAAGGAGAAGACUGCGGGUUCGAGUCCCGUACGGAACG, the yeast fitness is 0.856.

Source of the values: the RNAGym collection of RNA variant scans (doi:10.1126/science.aae0568).
